Laboratory results published in ChEMBL document CHEMBL2396515, “Quercetin-POC conjugates: Differential stability and bioactivity profiles between breast cancer (MCF-7) and colorectal carcinoma (HCT116) cell lines” (Bioorg Med Chem, 2013).
Active and inactive are the calls of the source. The calls are words filed in the database; no cut-off is given here.

Tests used:
[1] = Half life of the compound in DMEM cell-free cell culture medium at 50 uM by HPLC analysis; type: physicochemical
How it was run: (§1)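 Conjugates diluted from a 10 mM DMSO stock to 50 µM final in cell-free culture medium (DMEM with 10% FBS), held at 37 °C. Samples were taken at 0, 1, 3, 6, 12, 24, 48 and 96 h, vortexed, and run on C18 reverse-phase HPLC with an acetonitrile/0.1% formic acid gradient at 1 mL/min, detected by UV at 340 nm.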

[2] = Half life of the compound in PBS buffer at pH 7.4 at 50 uM by HPLC analysis; type: physicochemical
How it was run: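 Compound at 50 µM in PBS pH 7.4, incubated at 37 °C. Aliquots were drawn at 0, 1, 3, 6, 12, 24, 48 and 96 h and analysed by C18 reverse-phase HPLC with an acetonitrile/0.1% formic acid gradient, detected by UV at 340 nm.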

MCF7 [3] = assay: Cytotoxicity against human MCF7 cells at 1 to 100 uM after 12 hrs by MTT assay; type: functional, cell-based
How it was run: (§2)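 MCF-7 or HCT116 cells were seeded at 5×10^3 per well in DMEM with 10% FBS and grown 1 day at 37 °C, 5% CO2. Compounds in 1% DMSO were added at 1, 5, 10, 50, 100 or 250 µM. Viability was read by MTT after 12 h; each assay was done three times.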

HCT-116 [4] = assay: Cytotoxicity against human HCT116 cells at 1 to 100 uM after 12 hrs by MTT assay; type: functional, cell-based; how it was run: as §2
[5] = Metabolic stability in human MCF7 cells assessed as compound remaining at 30 uM after 1 hr by HPLC analysis; type: ADME, cell-based; conditions: read-out: Stability
How it was run: (§3)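 MCF-7 or HCT116 cells were seeded at 2×10^5 per well and grown 24 h at 37 °C, 5% CO2, then given 30 µM conjugate. At 1, 3, 6 and 12 h cells were PBS-washed, trypsinized, sonicated and filtered. Lysates were run on C18 HPLC (UV 340 nm). Each species is reported as a percentage of integrated peak area; peaks were identified by MALDI-TOF MS.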

HCT-116 [6] = assay: Drug metabolism in human HCT116 cells assessed as quercetin sulfate level at 30 uM after 1 hr by HPLC analysis; type: ADME, cell-based; conditions: hct-116, 1 h; how it was run: as §3
[7] = Solubility of the compound in DMEM cell-free cell culture medium up to 100 uM; type: physicochemical
How it was run: (§4)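 DMSO stocks ([…]–10 mM) were serially diluted into PBS pH 7.4 or DMEM with 10% FBS to final 0.5, 5, 25, 50, 100, 200 µM (2% DMSO) and 300 µM (3% DMSO). Solubility was judged by forward light scattering in a laser nephelometer.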

MCF7 [8] = assay: Drug metabolism in human MCF7 cells assessed as quercetin-glucuronide level at 30 uM after 12 hrs by HPLC analysis; type: ADME, cell-based; conditions: mcf7, 12 h; how it was run: as §3
HCT-116 [9] = assay: Drug metabolism in human HCT116 cells assessed as quercetin-glucuronide level at 30 uM after 3 hrs by HPLC analysis; type: ADME, cell-based; conditions: hct-116, 3 h; how it was run: as §3
HCT-116 [10] = assay: Drug metabolism in human HCT116 cells assessed as quercetin sulfate level at 30 uM after 3 hrs by HPLC analysis; type: ADME, cell-based; conditions: hct-116, 3 h; how it was run: as §3
HCT-116 [11] = assay: Drug metabolism in human HCT116 cells assessed as quercetin sulfate level at 30 uM after 6 hrs by HPLC analysis; type: ADME, cell-based; conditions: hct-116, 6 h; how it was run: as §3
[12] = Metabolic stability in human MCF7 cells assessed as compound remaining at 30 uM after 6 hrs by HPLC analysis; type: ADME, cell-based; conditions: read-out: Stability; how it was run: as §3
HCT-116 [13] = assay: Drug metabolism in human HCT116 cells assessed as quercetin-glucuronide level at 30 uM after 6 hrs by HPLC analysis; type: ADME, cell-based; conditions: hct-116, 6 h; how it was run: as §3
HCT-116 [14] = assay: Drug metabolism in human HCT116 cells assessed as quercetin level at 30 uM after 6 hrs by HPLC analysis; type: ADME, cell-based; conditions: hct-116, 6 h; how it was run: as §3
MCF7 [15] = assay: Metabolic stability in human MCF7 cells assessed as compound remaining at 30 uM after 12 hrs by HPLC analysis; type: ADME, cell-based; conditions: mcf7, 12 h; how it was run: as §3
HCT-116 [16] = assay: Drug metabolism in human HCT116 cells assessed as quercetin level at 30 uM after 3 hrs by HPLC analysis; type: ADME, cell-based; conditions: hct-116, 3 h; how it was run: as §3
HCT-116 [17] = assay: Drug metabolism in human HCT116 cells assessed as quercetin-glucuronide level at 30 uM after 1 hr by HPLC analysis; type: ADME, cell-based; conditions: hct-116, 1 h; how it was run: as §3
MCF7 [18] = assay: Drug metabolism in human MCF7 cells assessed as quercetin sulfate level at 30 uM after 12 hrs by HPLC analysis; type: ADME, cell-based; conditions: mcf7, 12 h; how it was run: as §3
[19] = Metabolic stability in human HCT116 cells assessed as compound remaining at 30 uM after 1 hr by HPLC analysis; type: ADME, cell-based, HCT-116; conditions: read-out: Stability; how it was run: as §3
[20] = Chemical stability of the compound in DMEM cell-free cell culture medium at 50 uM after 24 to 54 hrs by HPLC analysis; type: physicochemical; how it was run: as §1
MCF7 [21] = assay: Drug metabolism in human MCF7 cells assessed as quercetin level at 30 uM after 12 hrs by HPLC analysis; type: ADME, cell-based; conditions: mcf7, 12 h; how it was run: as §3
HCT-116 [22] = assay: Drug metabolism in human HCT116 cells assessed as quercetin level at 30 uM after 1 hr by HPLC analysis; type: ADME, cell-based; conditions: hct-116, 1 h; how it was run: as §3
[23] = Metabolic stability in human HCT116 cells assessed as compound remaining at 30 uM after 6 hrs by HPLC analysis; type: ADME, cell-based, HCT-116; conditions: read-out: Stability; how it was run: as §3
HCT-116 [24] = assay: Drug metabolism in human HCT116 cells assessed as quercetin level at 30 uM after 12 hrs by HPLC analysis; type: ADME, cell-based; conditions: hct-116, 12 h; how it was run: as §3
[25] = Metabolic stability in human HCT116 cells assessed as compound remaining at 30 uM after 3 hrs by HPLC analysis; type: ADME, cell-based, HCT-116; conditions: read-out: Stability; how it was run: as §3
MCF7 [26] = assay: Drug metabolism in human MCF7 cells assessed as quercetin-glucuronide level at 30 uM after 1 hr by HPLC analysis; type: ADME, cell-based; conditions: mcf7, 1 h; how it was run: as §3
[27] = Solubility of the compound in PBS buffer at 0.5 to 300 uM; type: physicochemical; how it was run: as §4
[28] = Metabolic stability in human HCT116 cells assessed as compound remaining at 30 uM after 12 hrs by HPLC analysis; type: ADME, cell-based, HCT-116; conditions: read-out: Stability; how it was run: as §3
[29] = Solubility of the compound in PBS buffer at 300 uM; type: physicochemical; how it was run: as §4
[30] = Metabolic stability in human MCF7 cells assessed as compound remaining at 30 uM after 3 hrs by HPLC analysis; type: ADME, cell-based; conditions: read-out: Stability; how it was run: as §3
HCT-116 [31] = assay: Drug metabolism in human HCT116 cells assessed as quercetin sulfate level at 30 uM after 12 hrs by HPLC analysis; type: ADME, cell-based; conditions: hct-116, 12 h; how it was run: as §3
HCT-116 [32] = assay: Drug metabolism in human HCT116 cells assessed as quercetin-glucuronide level at 30 uM after 12 hrs by HPLC analysis; type: ADME, cell-based; conditions: hct-116, 12 h; how it was run: as §3
MCF7 [33] = assay: Drug metabolism in human MCF7 cells assessed as quercetin sulfate level at 30 uM after 1 hr by HPLC analysis; type: ADME, cell-based; conditions: mcf7, 1 h; how it was run: as §3

## O=c1c(O)c(-c2ccc(O)c(O)c2)oc2cc(O)cc(O)c12 [QUERCETIN]
[1]
  half-life at 50 µM: < 0.5 h
[2]
  half-life at 50 µM: 10 h
MCF7 [3]
  Activity: Active
HCT-116 [4]
  Activity: Active

## CC(C)OC(=O)OCOc1c(-c2ccc(O)c(O)c2)oc2cc(O)cc(O)c2c1=O
[5]
  remaining at 1 h, 30 µM: 92%
HCT-116 [6]
  Stability: Stable
[7]
  solubility: soluble
MCF7 [8]
  Stability: Stable
HCT-116 [9]
  Stability: Stable
[1]
  half-life at 50 µM: 54 h
HCT-116 [10]
  Stability: Stable
HCT-116 [11]
  Stability: Stable
[12]
  remaining at 6 h, 30 µM: 4%
HCT-116 [13]
  Stability: Stable
HCT-116 [14]
  Stability: Stable
MCF7 [15]
  Stability: Stable
HCT-116 [16]
  Stability: Stable
HCT-116 [17]
  Stability: Stable
MCF7 [18]
  Stability: Stable
[19]
  remaining at 1 h, 30 µM: 80%
[20]
  Stability: Stable
MCF7 [21]
  Stability: Stable
HCT-116 [22]
  Stability: Stable
[23]
  remaining at 6 h, 30 µM: 71%
HCT-116 [24]
  Stability: Stable
[25]
  remaining at 3 h, 30 µM: 76%
MCF7 [26]
  Stability: Stable
[27]
  solubility: soluble
[28]
  remaining at 12 h, 30 µM: 65%
[2]
  half-life at 50 µM: > 96 h
[29]
  solubility: soluble
[30]
  remaining at 3 h, 30 µM: 49%
MCF7 [3]
  Activity: Active
HCT-116 [31]
  Stability: Stable
HCT-116 [32]
  Stability: Stable
HCT-116 [4]
  Activity: inactive
MCF7 [33]
  Stability: Stable
